Reference: ChEMBL document CHEMBL3108700, “Designing anti-inflammatory drugs from parasitic worms: a synthetic small molecule analogue of the Acanthocheilonema viteae product ES-62 prevents development of collagen-induced arthritis” (J Med Chem, 2013)
Active and inactive are the calls of the source. The rule behind the calls is not given here.

How the values were obtained:
[1] = target: T1, Toll-like receptor 4 (Mus musculus) (UniProt Q9QUK6); assay: Inhibition of TLR4 in BALB/c mouse BMDM assessed as downregulation of LPS-stimulated IL-6 level at 5 ug/ml preincubated for 18 hrs followed by LPS challenge measured after 24 hrs by ELISA relative to control
T1 sequence (whole entry): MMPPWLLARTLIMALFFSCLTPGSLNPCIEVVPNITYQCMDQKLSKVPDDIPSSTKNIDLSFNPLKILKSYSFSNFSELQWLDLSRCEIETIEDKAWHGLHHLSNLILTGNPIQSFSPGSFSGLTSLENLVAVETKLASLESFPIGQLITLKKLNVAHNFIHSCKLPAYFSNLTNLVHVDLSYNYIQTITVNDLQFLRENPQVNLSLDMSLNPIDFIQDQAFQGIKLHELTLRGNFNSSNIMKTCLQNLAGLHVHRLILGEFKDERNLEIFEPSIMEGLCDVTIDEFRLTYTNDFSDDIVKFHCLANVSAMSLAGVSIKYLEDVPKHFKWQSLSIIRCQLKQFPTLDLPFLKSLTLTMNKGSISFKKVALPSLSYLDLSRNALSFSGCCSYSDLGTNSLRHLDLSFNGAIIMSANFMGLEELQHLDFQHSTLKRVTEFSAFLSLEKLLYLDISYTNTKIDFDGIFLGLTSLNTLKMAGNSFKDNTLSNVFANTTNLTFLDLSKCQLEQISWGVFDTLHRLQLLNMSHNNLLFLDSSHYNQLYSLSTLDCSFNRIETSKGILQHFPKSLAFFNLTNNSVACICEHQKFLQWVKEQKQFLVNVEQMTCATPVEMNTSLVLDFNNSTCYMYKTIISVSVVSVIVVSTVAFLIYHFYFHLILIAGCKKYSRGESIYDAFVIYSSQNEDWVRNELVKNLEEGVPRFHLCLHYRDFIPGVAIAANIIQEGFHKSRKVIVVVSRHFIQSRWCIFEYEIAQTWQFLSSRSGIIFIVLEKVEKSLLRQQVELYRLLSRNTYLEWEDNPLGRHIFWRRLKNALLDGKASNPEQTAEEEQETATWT
Method in brief: (§1)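 BALB/c male bone marrow macrophages were differentiated 7 days with L929 supernatant (≥99% CD11b+/F4/80+). Cells were plated at 2 × 10^5/well in triplicate, rested overnight, and given compounds at 5 μg/mL for 18 h. They were then stimulated with 100 ng/mL S. minnesota LPS, 10 ng/mL Pam3CSK4 (BLP) or 0.01 μM CpG for 24 h. Supernatant IL-12p40 and IL-6 were measured by ELISA (sensitivity 16 pg/mL).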

[2] = target: T2, TLR2/TLR6 (Mus musculus) (UniProt Q9QUN7+Q9EPW9); assay: Inhibition of TLR2/6 in BALB/c mouse BMDM assessed as downregulation of BLP-stimulated IL-6 level at 5 ug/ml preincubated for 18 hrs followed by BLP challenge measured after 24 hrs by ELISA relative to control; type: protein-complex assay; method in brief: as §1
[3] = target: T1, Toll-like receptor 4 (Mus musculus); assay: Inhibition of TLR4 in BALB/c mouse BMDM assessed as downregulation of LPS-stimulated IL-12p40 level at 5 ug/ml preincubated for 18 hrs followed by LPS challenge measured after 24 hrs by ELISA relative to control; method in brief: as §1
[4] = target: T3, Toll-like receptor 9 (Mus musculus) (UniProt Q9EQU3); assay: Inhibition of TLR9 in BALB/c mouse BMDM assessed as downregulation of CpG-stimulated IL-12p40 level at 5 ug/ml preincubated for 18 hrs followed by CpG challenge measured after 24 hrs by ELISA relative to control; method in brief: as §1
T3 sequence (whole entry): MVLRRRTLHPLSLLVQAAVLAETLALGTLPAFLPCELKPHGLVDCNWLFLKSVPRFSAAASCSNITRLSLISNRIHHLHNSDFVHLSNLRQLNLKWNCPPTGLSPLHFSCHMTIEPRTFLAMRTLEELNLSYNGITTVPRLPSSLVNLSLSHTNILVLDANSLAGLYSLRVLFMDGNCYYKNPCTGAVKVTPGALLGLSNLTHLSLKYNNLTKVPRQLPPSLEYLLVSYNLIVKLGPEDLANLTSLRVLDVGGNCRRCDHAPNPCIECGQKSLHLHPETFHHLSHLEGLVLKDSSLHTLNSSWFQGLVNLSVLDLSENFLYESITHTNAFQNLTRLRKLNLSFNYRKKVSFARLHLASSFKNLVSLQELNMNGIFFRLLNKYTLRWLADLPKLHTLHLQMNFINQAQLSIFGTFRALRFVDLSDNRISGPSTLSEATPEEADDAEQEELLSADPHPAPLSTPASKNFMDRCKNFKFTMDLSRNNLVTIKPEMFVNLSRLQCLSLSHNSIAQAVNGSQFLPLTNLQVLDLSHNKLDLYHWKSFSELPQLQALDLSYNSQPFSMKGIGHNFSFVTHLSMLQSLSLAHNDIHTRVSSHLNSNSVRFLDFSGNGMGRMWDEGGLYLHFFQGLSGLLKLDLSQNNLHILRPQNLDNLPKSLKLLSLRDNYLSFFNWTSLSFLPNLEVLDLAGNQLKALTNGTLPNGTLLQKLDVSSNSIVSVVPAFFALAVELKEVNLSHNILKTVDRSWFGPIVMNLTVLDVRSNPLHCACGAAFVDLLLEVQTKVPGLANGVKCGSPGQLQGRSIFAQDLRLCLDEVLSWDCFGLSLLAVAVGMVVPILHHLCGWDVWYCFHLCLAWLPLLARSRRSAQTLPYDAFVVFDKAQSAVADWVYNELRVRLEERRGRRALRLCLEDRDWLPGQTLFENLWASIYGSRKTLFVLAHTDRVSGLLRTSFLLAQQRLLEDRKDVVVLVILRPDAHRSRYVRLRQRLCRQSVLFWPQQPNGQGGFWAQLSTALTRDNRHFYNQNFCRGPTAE

[5] = target: T2, TLR2/TLR6 (Mus musculus); assay: Inhibition of TLR2/6 in BALB/c mouse BMDM assessed as downregulation of BLP-stimulated IL-12p40 level at 5 ug/ml preincubated for 18 hrs followed by BLP challenge measured after 24 hrs by ELISA relative to control; type: protein-complex assay; method in brief: as §1
[6] = target: T3, Toll-like receptor 9 (Mus musculus); assay: Inhibition of TLR9 in BALB/c mouse BMDM assessed as downregulation of CpG-stimulated IL-6 level at 5 ug/ml preincubated for 18 hrs followed by CpG challenge measured after 24 hrs by ELISA relative to control; method in brief: as §1

SMILES	inhibition [1]	inhibition [2]	inhibition [3]	inhibition [4]	inhibition [5]	inhibition [6]
CC[C@H](C)NCCS(=O)(=O)c1ccccc1	inactive	inactive	inactive	inactive	inactive	inactive
CN(C)CCCNS(=O)(=O)Cc1ccc([N+](=O)[O-])cc1	inactive	Active	inactive	inactive	inactive	inactive
O=S(=O)(CCN1CCCC1)Cc1cccc(F)c1	inactive	inactive	inactive	inactive	Active	inactive
O=S(=O)(CCN1CCOCC1)c1ccccc1	inactive	inactive	inactive	inactive	Active	inactive
Cc1ccc(CNS(=O)(=O)CCN(C)C)cc1	inactive	inactive	inactive	inactive	inactive	inactive
CN(C)CCN(C)CCS(=O)(=O)Cc1cccc(F)c1	inactive	inactive	inactive	inactive	inactive	inactive
CN(C)CCN(C)CCS(=O)(=O)Nc1ccc(F)cc1	inactive	inactive	Active	inactive	inactive	inactive
CC(C)(C)NCCS(=O)(=O)c1ccccc1	inactive	inactive	inactive	inactive	Active	inactive
CN(C)CCNS(=O)(=O)Cc1ccc(F)cc1	inactive	inactive	inactive	inactive	inactive	inactive
Cc1ccc(CP(=O)(O)OCCCN(C)C)cc1	inactive	inactive	inactive	inactive	inactive	inactive
CN(C)CCS(=O)(=O)NCc1ccc(F)cc1	inactive	inactive	inactive	Active	inactive	inactive
O=S(=O)(CCN1CCCC1)c1ccccc1	inactive	inactive	inactive	inactive	Active	inactive
CN(C)CCCOP(=O)(O)Oc1ccc(NC(=O)OC(C)(C)C)cc1	inactive	inactive	inactive	inactive	inactive	inactive
CN(C)CCOP(=O)(O)Cc1ccc([N+](=O)[O-])cc1	inactive	inactive	inactive	inactive	inactive	inactive

Other lines, results leading:

inhibition [1]	inhibition [2]	inhibition [3]	inhibition [4]	inhibition [5]	inhibition [6]	SMILES
inactive	inactive	inactive	inactive	inactive	inactive	CN(C)CCNS(=O)(=O)Cc1ccc(Br)cc1
Active	inactive	inactive	inactive	inactive	inactive	CN(C)CCCS(=O)(=O)Cc1ccc(Br)cc1
Active	Active	inactive	Active	inactive	Active	O=S(=O)(CCN1CCOCC1)NCc1ccc(F)cc1
inactive	Active	inactive	inactive	Active	inactive	CN(C)CCS(=O)(=O)Cc1ccc(F)cc1
Active	inactive	Active	inactive	inactive	inactive	Cc1ccc(CS(=O)(=O)CCN(C)C)cc1
inactive	inactive	inactive	inactive	inactive	inactive	O=S(=O)(CCCN1CCCC1)Cc1ccc(Br)cc1
inactive	inactive	inactive	inactive	inactive	inactive	C[N+]1(CCCS(=O)(=O)Cc2ccc(Br)cc2)CCOCC1
Active	Active	Active	inactive	Active	inactive	Cc1ccc(CS(=O)(=O)CCN2CCCC2)cc1
inactive	inactive	inactive	inactive	inactive	inactive	Cc1ccc(CS(=O)(=O)NCCN2CCCC2)cc1
inactive	inactive	inactive	inactive	inactive	inactive	O=S(=O)(Cc1ccc(F)cc1)NCCN1CCCC1
